Bioassay records (PubChem BioAssay)
Ba/F3 V617F tox: lowers viability of Ba/F3 cells expressing EpoR and JAK2V617F; inhibition, % at 5.6 µM; AID 1446; hit rate 1.1% among 220,000; ATP luminescence;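 active = inhibition above the campaign mean plus 3 SD over all tested compounds, cut at about 24% in these data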;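 also: cytokine-independent growth of Ba/F3 cells driven by EpoR plus mutant JAK2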
APP 5UTR inh: APP translation inhibition | SH-SY5Y APP 5'UTR-luciferase reporter, luminescence | inhibition, % at 2 µM | hit rate 0.82% among 190,000 | AID 1285;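 active = inhibition above a set limit, derived from the sample mean plus 3 SD, cut at about 45% in these data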
bCat nuc transl: modulators of beta-catenin nuclear translocation; hit rate 0.3% among 190,000; AID 1665; HeLa beta-catenin nuclear translocation, immunofluorescence imaging; nuclear translocation activity, % at 5 µM;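 active = nuclear translocation activity above 50% at 5 µM, with a well cell count of 50 or more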;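 also: per-cell ratio of nuclear to cytoplasmic median beta-catenin stain intensity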
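Technique: fluorescence imaging of beta-catenin antibody stain plus DAPI / Material: human HeLa cell line / Incubation: compound treatment 24 h, 37°C, 5% CO2 / Read-out basis: % activation of per-cell nuclear versus cytoplasmic median beta-catenin signal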
Lmaj promast: Leishmania major promastigote growth inhibition; AID 1063; Leishmania major promastigotes, resazurin fluorescence viability; inhibition, % at 10 µM; hit rate 9% among 200,000; in the data active = inhibition above about 50%;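 also: promastigotes grown with compound for 44 hours at 28 °C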
BaF3 tox: counter-screen for JAK2V617F inhibitors: parental Ba/F3 viability inhibitors | CellTiter-Glo ATP luminescence | inhibition, % at 5.6 µM | hit rate 1.1% among 220,000;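 active = inhibition above a per-campaign cutoff, the mean inhibition of all tested compounds plus 3 SD, cut at about 27% in these data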
MT stabilizer: microtubule stabilization, imaging screen. AID 2205. HeLa tubulin immunostaining HCS, 24 h; share of cells brighter than vehicle mean+2SD. % tubulin-high responders, % at 10 µM. hit rate 0.83% among 200,000;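 active = plate Z-score above 3 for both tubulin-high and condensed-nucleus cell shares, with cell loss under 80%, at 10 µM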;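 also: anti alpha tubulin signal scored within the nucleus-defined area of each cell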
Of the large screens only hits and unclear results are named; the others gave an inactive call. Sampled rows, rich in hits. Any-hit rate of the full collection: about 9.6%.

O=C(O)c1sc2cc(Cl)ccc2c1Cl	none (no result: APP 5UTR inh, Lmaj promast, MT stabilizer)
CN(C)c1ccc(/C=C/C=C2/C(=O)NC(=O)N(c3ccccc3)C2=O)cc1	Lmaj promast 96.4
O=C(O)C1C2CCC(O2)C1C(=O)Nc1ccc(Cl)cc1 (stereo not given)	none
Cc1ccc2c(c1)C1CN(C)CCC1N2C(=O)Nc1cccc(C(F)(F)F)c1 (stereo not given)	Lmaj promast 50.3
COc1cc2c(cc1/C=C/[N+](=O)[O-])OCO2	Lmaj promast 100.1
O=C1NC(=O)N(CCc2ccc(F)cc2)C(=O)/C1=C\C=C\c1ccccc1	Lmaj promast 100.5
Cc1cccc(OCC(=O)N2CCN(Cc3cccnc3)CC2)c1	none
C=CCn1c(O)c(C(C)=NC2CC2)c(=O)[nH]c1=O	none
C=CCn1c(O)c(C(C)=NC2CCN(Cc3ccccc3)CC2)c(=O)[nH]c1=O	none (no result: APP 5UTR inh, Lmaj promast, MT stabilizer)
Cc1cc(N2CCCCC2)ccc1C=C1C(=O)N(C)C(=S)N(C)C1=O	Lmaj promast 99.5 (no result: bCat nuc transl)
COc1ccc(/C=C/C(=O)c2c(O)n(CCC3=CCCCC3)c(=O)[nH]c2=O)cc1	Lmaj promast 76.5
Cc1ccc2c(c1)CC1(CN2C)C(=O)NC(=O)N(CCC2=CCCCC2)C1=O (stereo not given)	none
CC(C)NS(=O)(=O)c1ccc(OCC(=O)N2CCN(Cc3ccc4c(c3)OCO4)CC2)c(Cl)c1	Lmaj promast 55.9
CC12CN3CC(C)(CN(C1)C3c1cccs1)C2=O (stereo not given)	none
COc1ccc(-n2c(Cc3cccc([N+](=O)[O-])c3)nc3ccccc3c2=O)cc1	none
CN1C(=O)C(=Cc2ccccc2Oc2ccc(Cl)cc2)C(=O)N(C)C1=O	Lmaj promast 62.2
CCOC(=O)C(O)(c1ccc(NC(=O)c2ccc(Cl)c(Cl)c2)cc1)C(F)(F)F (stereo not given)	none (no result: APP 5UTR inh, Lmaj promast, MT stabilizer)
CN1CCN(C(=O)COc2ccc(S(=O)(=O)NCc3ccccc3)cc2Cl)CC1	none
CCc1ccc(OCC(=O)N2CCN(Cc3ccc4c(c3)OCO4)CC2)cc1	Lmaj promast 83.3
Cc1ccc2c(c1)C1CN(C)CCC1N2C(=O)c1cn(-c2ccccc2)nc1-c1ccccc1 (stereo not given)	Lmaj promast 53.2
CCOC(=O)C(=CNc1ccc(C(O)(C(=O)OCC)C(F)(F)F)cc1C)C(=O)OCC (stereo not given)	Lmaj promast 54.9
COc1ccc(NC(=O)c2cn(CCC#N)nc2-c2cccc([N+](=O)[O-])c2)cc1	none (no result: APP 5UTR inh, Lmaj promast, MT stabilizer)
Cc1ccc2c(c1)[C@@H]1CN(C)CC[C@@H]1N2C(=O)Nc1cccc(C(F)(F)F)c1	Lmaj promast 81.1 (no result: bCat nuc transl)
Cc1cc(S(=O)(=O)NC(C)C)ccc1OCC(=O)N1CCN(Cc2ccc3c(c2)OCO3)CC1	Lmaj promast 96.0
COc1ccc2nc3oc(C(=O)N4CCC5(CC4)OCCO5)cc3cc2c1	none
O=C(/C=C/c1c[nH]c2ccccc12)c1c(O)n(CCc2ccccc2)c(=O)[nH]c1=O	BaF3 tox 34.5 (no result: APP 5UTR inh, Lmaj promast, MT stabilizer)
CCn1c(O)c(C=Nc2cc(Cl)ccc2Cl)c(=O)n(CC)c1=O	none
Oc1ccc2c3c1O[C@H]1c4oc5ccccc5c4C[C@@]4(O)[C@@H](C2)N(CC2CC2)CC[C@]314	none (no result: Ba/F3 V617F tox, APP 5UTR inh, Lmaj promast, BaF3 tox, MT stabilizer)
COc1ccc(Oc2cc(NC(=O)c3nn(C)cc3[N+](=O)[O-])cc([N+](=O)[O-])c2)cc1	Ba/F3 V617F tox 62.9, APP 5UTR inh 94.6, BaF3 tox 42.1 (no result: bCat nuc transl)
CCCCn1c(O)c(C(C)=NCCc2c[nH]c3ccccc23)c(=O)[nH]c1=O	none (no result: APP 5UTR inh, Lmaj promast, MT stabilizer)
Cc1cc(S(=O)(=O)NCC(C)C)ccc1OCC(=O)N1CCN(Cc2ccccc2)CC1	none
[N-]=[N+]=NCc1cn2cccnc2n1	none
CN(C)c1ccc(/C=C2/C(=O)NC(=O)N(CCc3ccc(F)cc3)C2=O)cc1	none
CCCNC1=C(C)C(=O)C2=C(C1=O)C(COC(N)=O)[C@]1(OC)C3NC3CN21 (stereo not given in full)	Ba/F3 V617F tox 82.2, BaF3 tox 61.8 (no result: APP 5UTR inh, Lmaj promast, MT stabilizer)
CSc1ccc(CN2CCN(C(=O)COc3cccc(C)c3)CC2)cc1	Lmaj promast 86.6
Cc1ccc2c(c1)C1CN(C)CCC1N2C(=O)c1cccnc1Cl (stereo not given)	none (no result: APP 5UTR inh, Lmaj promast, MT stabilizer)
CCN(CC)P(=O)(Oc1ccccc1)Oc1ccccc1	none (no result: APP 5UTR inh, Lmaj promast, MT stabilizer)
C=CCN1C(=O)NC(=O)/C(=C/C=C/c2ccccc2)C1=O	APP 5UTR inh 73.8, Lmaj promast 99.5
